One data set has as its system HepG2. The experiment in a line: Cytotoxicity against human HepG2 cells assessed as reduction in cell viability up to 400 uM after 48 hrs by CellTiter-Glo assay. It is filed as cell-based. The conditions noted are these: hepg2, 48 h. The gist of the method:
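HEK293T and HepG2 cells grown in high-glucose DMEM with non-essential amino acids, 10 mM HEPES, penicillin/streptomycin and 10% heat-inactivated FBS. Cells were harvested with trypsin and plated; compound was pin-transferred 3 h later. Incubation was 48 h, then CellTiter-Glo luminescence was read. Controls were DMSO (negative) and a cytotoxic aminoketone (positive). Quadruplicates, three independent runs, normalized to controls, nonlinear regression.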

The next data set has as its system Brain. The experiment in a line: Unbound AUC in Wistar rat brain at 10 mg/kg, ip administered as single dose measured at 5 to 720 mins post dose by HPLC-MS/MS analysis. It counts as ADME, organism-based. The following applies: in vivo. In a few lines:
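Free fraction in rat plasma and brain tissue was measured in vitro by rapid equilibrium dialysis. Exposure came from male Wistar rats (250-350 g) given a single 10 mg/kg IP dose, as a 5 mg/ml suspension in 85% water, 14% propylene glycol and 1% Tween 80. Three rats per time point (5–720 min); brain analysed by HPLC-MS/MS after solid-phase extraction.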

The test system of data set [1] is Rattus norvegicus. The experiment in a line: Toxicity in Wistar rat assessed as grip strength by measuring peak force of pull necessary to overcome strength of animal's grip at 10 mg/kg, ip (reference value: 2.79 +/- 0.16 kg/kg). It is filed as organism-based. The conditions noted are these: in vivo.
Data set [2] concerns Rattus norvegicus. Nature of the data set: Toxicity in Wistar rat assessed as peripheral ring distance at 10 mg/kg, ip administered for 45 mins by cued water-maze method (reference value: 67.44 +/- 4.60%). The conditions noted are these: in vivo, 0.75 h. It counts as organism-based.
The nature of data set [3]: Drug metabolism in human liver microsomes assessed as CYP450 mediated-O-demethylated 2-(4-hydroxyphenyl)-7-methoxy-2H-pyrazolo[4,3-c]quinolin-3(5H)-one metabolite formation after 60 mins by LC-MS analysis. The following applies: 1 h. It counts as ADME. In a few lines: (§1)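 The 60-min samples from the human or mouse liver microsome incubations (10 µM compound, 0.5 mg/mL protein, NADPH regenerating system, 37 °C, pH 7.4) were run on LC-MS in SIM mode with dual ESI/APCI ionization. The method was calibrated to each component's retention time and mass, and the peak intensities of the parent and O-demethylated metabolites were measured.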
On the technique in general: Liver microsomes are a subcellular fraction often used to study metabolism.

Data set [4] concerns Rattus norvegicus. The experiment in a line: Toxicity in Wistar rat assessed as total distance traveled at 10 mg/kg, ip administered for 45 mins measured for 5 min by elevated plus maze method (reference value: 6.71 +/- 0.56 meter). It is filed as organism-based. The conditions noted are these: in vivo.
Data set [5] deals with Rattus norvegicus. The experiment in a line: Toxicity in Wistar rat assessed as open arm entries at 10 mg/kg, ip administered for 45 mins measured for 5 min by elevated plus maze apparatus method (reference value: 23.07 +/- 5.47%). The conditions noted are these: in vivo. It is filed as organism-based.
Data set [6] is described as follows: Drug metabolism in mouse liver microsomes assessed as CYP450 mediated-O-demethylated 2-(4-hydroxyphenyl)-7-methoxy-2H-pyrazolo[4,3-c]quinolin-3(5H)-one metabolite formation after 60 mins by LC-MS analysis. It is filed as ADME. The conditions noted are these: 1 h. The gist of the method: as §1
The nature of data set [7]: Drug metabolism in human liver microsomes assessed as CYP450 mediated-O-demethylated 7-hydroxy-2-(4-hydroxyphenyl)-2H-pyrazolo[4,3-c]quinolin-3(5H)-one metabolite formation after 60 mins by LC-MS analysis. It is filed as ADME. The following applies: 1 h. The gist of the method: as §1
Data set [8] deals with Rattus norvegicus. The experiment in a line: Toxicity in Wistar rat assessed as closed arm entries at 10 mg/kg, ip administered for 45 mins measured for 5 min by elevated plus maze apparatus method (reference value: 3.63 +/- 0.42). The conditions noted are these: in vivo. It counts as organism-based.
Data set [9] concerns the target GABA-A receptor; alpha-3/beta-3/gamma-2 (Homo sapiens) (UniProt P18507+P28472+P34903). Nature of the data set: Positive allosteric modulation of GABA-A receptor alpha3beta3gamma2 (unknown origin) expressed in Xenopus laevis oocytes assessed as potentiation of EC3 GABA induced currents up to 1 uM at -60 mV holding potential by electrophysiological method relative to GABA. It counts as cell-based. In a few lines:
(§2)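 Stage 5–6 defolliculated Xenopus oocytes were injected with 2.5 ng total mRNA per oocyte: α1, α2, α3 or α5 with β3 and γ2 at 1:1:5, and α4 or α6 with β3 and γ2 at 3:1:5. Oocytes were kept ≥36 h at 18 °C in NDE medium before recording. Compounds were co-applied with GABA titrated to EC3-5 for each oocyte. Curves were fitted with the Hill equation; mean ± SEM from ≥3 oocytes across two batches.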

The target in data set [10] is GABA-A receptor; alpha-5/beta-3/gamma-2 (Homo sapiens) (UniProt P18507+P28472+P31644). Nature of the data set: Positive allosteric modulation of GABA-A receptor alpha5beta3gamma2 (unknown origin) expressed in Xenopus laevis oocytes assessed as potentiation of EC3 GABA induced currents up to 1 uM at -60 mV holding potential by electrophysiological method relative to GABA. It is filed as cell-based. The gist of the method:
as §2

In a further data set the test system is Liver. Nature of the data set: Half life in human liver microsomes at 10 uM by LC-MS/MS analysis. It counts as ADME, microsome. In a few lines: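 Compound at 10 μM final was preincubated 5 min at 37 °C with NADPH regenerating system in phosphate buffer, pH 7.4. Human or mouse liver microsomes (0.5 mg/mL protein) were added to start the reaction. Samples were taken at 0 (no microsomes) and 10–60 min and measured by LC-MS/MS against an internal standard. Half-life = 0.693/k, with k the slope of ln peak-area ratio versus time. Three experiments, each in duplicate.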

For data set [11], the target named is D(1B) dopamine receptor (Homo sapiens) (UniProt P21918). Nature of the data set: Displacement of [3H]-[…] from human recombinant dopamine D5 receptor expressed in HEK293 cells at 10 uM after 60 to 90 mins by scintillation counting. It counts as cell-based. In a few lines: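 Primary single-concentration radioligand displacement screen run by the NIMH Psychoactive Drug Screening Program across a 46-target panel that includes hERG. The read-out is percent inhibition of specific radioligand binding. Any compound displacing more than 50% of radioligand went on to secondary binding assays to determine Ki.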
In general terms: Displacement assays read how much labelled ligand stays bound in the presence of the test substance.

Data set [12] concerns the target GABA-A receptor; alpha-1/beta-3/gamma-2 (Homo sapiens) (UniProt P14867+P18507+P28472). The experiment in a line: Positive allosteric modulation of GABA-A receptor alpha1beta3gamma2 (unknown origin) expressed in Xenopus laevis oocytes assessed as potentiation of EC3 GABA induced currents up to 1 uM at -60 mV holding potential by electrophysiological method relative to GABA. It is filed as cell-based. The gist of the method:
as §2

The target of data set [13] is GABA-A receptor; alpha-2/beta-3/gamma-2 (Homo sapiens) (UniProt P18507+P28472+P47869). Nature of the data set: Positive allosteric modulation of GABA-A receptor alpha2beta3gamma2 (unknown origin) expressed in Xenopus laevis oocytes assessed as potentiation of EC3 GABA induced currents up to 1 uM at -60 mV holding potential by electrophysiological method relative to GABA. It is filed as cell-based. The gist of the method: as §2

Structures are written as SMILES. Activity calls are given as the source filed them. No cut-off for these calls is given here.

Chain of D(1B) dopamine receptor (Homo sapiens) (P21918 whole entry): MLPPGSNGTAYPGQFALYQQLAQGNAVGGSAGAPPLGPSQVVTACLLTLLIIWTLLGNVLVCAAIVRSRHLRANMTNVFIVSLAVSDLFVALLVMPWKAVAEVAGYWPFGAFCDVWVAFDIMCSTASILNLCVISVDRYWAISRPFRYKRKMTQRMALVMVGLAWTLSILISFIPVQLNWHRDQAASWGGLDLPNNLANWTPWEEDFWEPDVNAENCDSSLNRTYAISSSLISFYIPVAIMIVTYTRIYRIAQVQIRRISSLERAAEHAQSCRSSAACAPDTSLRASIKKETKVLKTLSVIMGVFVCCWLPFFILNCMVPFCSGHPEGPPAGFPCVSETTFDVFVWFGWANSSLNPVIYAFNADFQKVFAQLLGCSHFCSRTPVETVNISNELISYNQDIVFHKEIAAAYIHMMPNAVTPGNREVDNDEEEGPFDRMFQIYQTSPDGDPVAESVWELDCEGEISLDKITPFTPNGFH

Consider `[2H]C([2H])([2H])Oc1ccc(-n2nc3c4ccc(OC)cc4[nH]cc-3c2=O)cc1`, for which the Activity entry is “Non-Toxic” in the data set on HepG2; 2.67 kg/kg with Rattus norvegicus [1]; 67.2% with Rattus norvegicus [2]; 5.84 m in the data set on Rattus norvegicus [4]; 22.36% in the data set on Rattus norvegicus [5]; 2.63 in the data set on Rattus norvegicus [8]. In addition, the fAUC in the data set with Brain stood at 651.72 ng·h/g. The Drug metabolism entry in data set [3], in data set [6] and in [7] was “Metabolite_Detected” throughout.

As for `COc1ccc(-n2nc3c4ccc(OC)cc4[nH]cc-3c2=O)cc1`, the Activity in data set [9], in data set [10], in data set [12] and in data set [13] was below 0% in each case. The t1/2 with Liver was found to be 3.6 h. Moreover, the inhibition result in data set [11] was “Active”.

The record behind these values is ChEMBL document CHEMBL4033790, “Design and Synthesis of Novel Deuterated Ligands Functionally Selective for the γ-Aminobutyric Acid Type A Receptor (GABAAR) α6 Subtype with Improved Metabolic Stability and Enhanced Bioavailability” (J Med Chem, 2018).
